The sample as a whole holds a higher share of hits than the screen did.
T cruzi intra: inhibitors of intracellular Trypanosoma cruzi; intracellular Trypanosoma cruzi in host cells, plate reader; activity score (inhibition), % at 5.01 µM; 22,000 compounds, 4.9% hits; AID 651903; in the data active = activity score above about 55%; inconclusive = no clear call, values can overlap the other calls;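 also: parasites and compound incubated about four days before reading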
A1 apoptosis 2: compounds inhibiting A1, read as caspase activation | 24,000 tested, under 10 active | MEF A1-2A-BIM cells, caspase-Glo luminescence, 3 h; percent of clofoctol response, DMSO zero | caspase activation, % (no concentration beside the values) | AID 2465; in the data active = caspase activation above about 5.9%; inconclusive = no clear call, values can overlap the other calls; inactive = below about 2.2%
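System: mouse embryonic fibroblasts co-expressing A1 and BIM (A1-2A-BIM), primed for A1 dependence; amount: 2500 cells/well; doses: 50 nL pinned compound; schedule: cells settled overnight, compound exposure 3 h at 37 °C, 5% CO2; detection: Caspase-Glo 3/7 luminescence, 1 h at room temperature; read-out: Caspase-3/7 activation, seen as rise in luminescence signal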
INS-1E rescue: INS-1E beta cell protection from cytokine death; AID 488910; 20,000 compounds, 0.1% hits; INS-1E cytokine-induced death, ATP luminescence, 48 h; normalised: neutral wells 0, positive control 100; protection from cytokine-induced ATP loss, % at 10 µM;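 active = mean replicate protection from cytokine-induced ATP loss at least 50% and at least 75% of replicates each reaching 50%; inconclusive = meets only one of the two criteria, mean or replicate share; inactive = fails both the mean and replicate share criteria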
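Test system: INS-1E rat cells | Quantity: 8000 cells per well | Medium: Phenol-red-free RPMI with 5% fetal bovine serum | Reagent: Cytokine cocktail of IFN-γ, TNF-α and IL-1β | Doses: One compound concentration, pin transfer | Timing: 48 h co-treatment, 10 min post-lysis read | Technique: Luminescent ATP assay (CellTiter-Glo)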
Large screens that a line does not name were inactive.

C[C@H](CO)N1C[C@H](C)[C@H](CN(C)Cc2ccc(C(=O)Nc3ccccc3N)cc2)Oc2c(NC(=O)Nc3ccc(C(F)(F)F)cc3)cccc2C1=O	T cruzi intra 61 (no result: A1 apoptosis 2)
C[C@@H]1CN([C@@H](C)CO)C(=O)c2cc(N(C)C)ccc2O[C@@H]1CN(C)Cc1ccc(-c2ccccc2)cc1	T cruzi intra 65 (no result: A1 apoptosis 2)
O=C(N/N=C/c1ccccc1OCCO)c1ccccn1	none
COc1ccc(CN(C)C[C@@H]2Oc3c(NC(=O)c4ccncc4)cccc3C(=O)N([C@H](C)CO)C[C@H]2C)cc1	T cruzi intra 76
C[C@@H]1CCCCO[C@H](CN(C)CC2CCCCC2)[C@H](C)CN([C@H](C)CO)C(=O)c2cc(NC(=O)Nc3ccc4c(c3)OCO4)ccc2O1	none (no result: T cruzi intra, INS-1E rescue)
C[C@@H]1CN([C@H](C)CO)C(=O)c2cccc(NC(=O)c3nc4ccccc4s3)c2O[C@@H]1CN(C)Cc1ccc(-c2ccccc2)cc1	none
C[C@H]1CN([C@@H](C)CO)C(=O)c2cccc(NS(=O)(=O)c3ccc(F)cc3)c2O[C@@H]1CN(C)Cc1ccc(-c2ccccc2)cc1	none
C[C@H](CO)N1C[C@H](C)[C@H](CN(C)S(=O)(=O)c2ccc(F)cc2)Oc2c(NC(=O)c3nc4ccccc4s3)cccc2C1=O	T cruzi intra 61.1 (no result: A1 apoptosis 2)
C[C@H](CO)N1C[C@H](C)[C@H](CN(C)C(=O)Nc2cccc3ccccc23)Oc2ncc(C#Cc3ccc(C(F)(F)F)cc3)cc2C1=O	T cruzi intra 85 (no result: INS-1E rescue)
C[C@@H]1CN([C@H](C)CO)C(=O)Cc2cc(NC(=O)C3CC3)ccc2O[C@H]1CN(C)Cc1ccc(-c2ccccc2)cc1	none
C[C@@H]1CN([C@H](C)CO)C(=O)c2cccc(NC(=O)c3cnccn3)c2O[C@H]1CN(C)Cc1ccc(Cl)c(Cl)c1	none (no result: A1 apoptosis 2)
CC(=O)NCCCC[C@@H]1NC(=O)[C@@H]2C[C@H](C(=O)NCc3ccc(F)cc3)[C@H](c3cccc(OCCO)c3)N2C1=O	none (no result: T cruzi intra, INS-1E rescue)
C[C@H](CO)N1C[C@H](C)[C@H](CN(C)C(=O)Nc2ccccc2)Oc2ncc(C#Cc3cccc(F)c3)cc2C1=O	none
C[C@H](CO)N1C[C@H](C)[C@H](CN(C)Cc2ccc(Cl)c(Cl)c2)Oc2c(NC(=O)Nc3ccc(C(F)(F)F)cc3)cccc2C1=O	T cruzi intra 63.2
C[C@@H]1CN([C@@H](C)CO)C(=O)c2cc(NC(=O)Nc3ccc(C(F)(F)F)cc3)ccc2O[C@@H](C)CCCCO[C@@H]1CN(C)CC1CCCCC1	none (no result: T cruzi intra, INS-1E rescue)
COc1ccc(Br)c(/C=N/NC(=O)CCCCC(=O)NO)c1	none (no result: T cruzi intra, INS-1E rescue)
C[C@H]1CN([C@@H](C)CO)C(=O)Cc2cc(NC(=O)Nc3ccc(C(F)(F)F)cc3)ccc2O[C@H]1CN(C)Cc1ccncc1	T cruzi intra 68
COc1cccc(S(=O)(=O)N(C)C[C@@H]2Oc3ncc(C#Cc4ccc(C(F)(F)F)cc4)cc3C(=O)N([C@H](C)CO)C[C@@H]2C)c1	T cruzi intra 88.8 (no result: A1 apoptosis 2, INS-1E rescue)
O=C(NO)c1cccc(C(=O)N/N=C/c2ccc(OCc3ccccc3)cc2O)c1	none
C[C@H](CO)N1C[C@H](C)[C@H](CN(C)Cc2ccc(C(=O)O)cc2)Oc2c(NC(=O)Nc3ccc(C(F)(F)F)cc3)cccc2C1=O	none
NC(=O)[C@H]1[C@@H]2C(=O)O[C@@H](c3ccccc3)[C@@H](c3ccccc3)N2[C@@H](c2ccc(O)cc2)[C@]12C(=O)Nc1ccccc12	none (no result: T cruzi intra, INS-1E rescue)
C[C@H](CO)N1C[C@H](C)[C@H](CN(C)C(=O)Nc2ccc(C(F)(F)F)cc2)Oc2c(NC(=O)Nc3ccc(C(F)(F)F)cc3)cccc2C1=O	T cruzi intra 78.3 (no result: A1 apoptosis 2)
Cc1ccc(S(=O)(=O)N(C)C[C@H]2Oc3c(NC(=O)c4nc5ccccc5s4)cccc3C(=O)N([C@@H](C)CO)C[C@@H]2C)cc1	T cruzi intra 74.7 (no result: A1 apoptosis 2)
O=C(O)CCCCCCC(=O)N/N=C/c1cccc(Br)c1	none
CCOc1cc(OCC)cc(C(=O)N[C@@H](Cc2ccc(N=[N+]=[N-])cc2)C(=O)OC)c1	none (no result: T cruzi intra, INS-1E rescue)
C[C@H]1CN([C@@H](C)CO)C(=O)c2cccc(NC(=O)c3ccncc3)c2O[C@@H]1CN(C)Cc1ccncc1	none (no result: A1 apoptosis 2)
COC(=O)CCCCCCC(=O)N/N=C/c1ccc(N(C)C)cc1	none
Cc1ccsc1/C=N/NC(=O)c1ccccc1O	none (no result: A1 apoptosis 2)
CC1=C(C/C=N/NC(=O)CCCCCCC(=O)Nc2ccccc2O)C(C)(C)CCC1	none (no result: A1 apoptosis 2)
COc1ccc(NC(=O)Nc2ccc3c(c2)C(=O)N([C@@H](C)CO)C[C@@H](C)[C@@H](CN(C)CC2CCCCC2)OCCCC[C@H](C)O3)cc1	none (no result: T cruzi intra, INS-1E rescue)
C[C@@H]1CN([C@H](C)CO)C(=O)c2cccc(NC(=O)c3ccncc3)c2O[C@H]1CN(C)Cc1ccc(Oc2ccccc2)cc1	T cruzi intra 85
C[C@@H]1CN([C@@H](C)CO)C(=O)c2cccc(NC(=O)Nc3ccc4c(c3)OCO4)c2O[C@@H]1CN(C)Cc1ccc(C(=O)Nc2ccccc2N)cc1	none
C[C@@H]1CN([C@@H](C)CO)C(=O)c2cccc(NC(=O)Nc3cccc4ccccc34)c2O[C@H]1CN(C)C(=O)Nc1ccccc1	none
